ChEMBL document CHEMBL1944538, “Synthetic peptides derived from the sequence of a lasso peptide microcin J25 show antibacterial activity” (Bioorg Med Chem, 2012)
≈ marks a conversion by molar mass, not a printed value. Calls of active or inactive are those of the source. The rule behind the calls is not given here. Positions of bridges follow the written chain, without caps; N, C: chain ends. Residues, ends and D or L forms follow the SMILES beside them.

Key:
[1] = Stability of the compound at 150 uM after 30 mins by RP-HPLC analysis in the presence of pepsin; type: ADME; settings: 0.5 h
In short: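 Peptide (150 µM) was incubated at 37 °C with pepsin (4% w/w) in 0.1 N HCl. Aliquots taken at 0 and 30 min were quenched into 0.1 N NaOH/70% methanol and centrifuged. Supernatant was analysed by C18 RP-HPLC (15–50% isopropanol/water, 0.05% TFA, 35 min, UV 220 nm). Fragments were identified by MALDI-TOF.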

[2] = Bactericidal activity against Salmonella choleraesuis ATCC 10708 after 24 hrs; type: functional, Salmonella enterica subsp. enterica serovar Choleraesuis; settings: Salmonella enterica, ATCC 10708, 24 h
In short: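 MBC: 10 μL from each clear well of the 24 h, 37 °C LB broth MIC plate spread on LB agar, incubated 24 h at 37 °C; MBC = lowest concentration with no growth on the plate.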

Salmonella enteritidis [3] = test: Bactericidal activity against Salmonella enteritidis ATCC P76 after 24 hrs by liquid growth inhibition assay; type: functional, Salmonella enterica subsp. enterica serovar Enteritidis; settings: Salmonella enterica, ATCC P76, 24 h
Escherichia coli [4] = test: Antibacterial activity against Escherichia coli MC4100 up to 250 uM after 24 hrs by liquid growth inhibition assay; type: functional, organism-based
In short: (§1)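 Liquid broth microdilution in LB. Peptide stocks were made in 20% methanol/water (1 or 2.5 mM), then serially doubled in water to final 0.01–100 or 0.5–250 µM. Inoculum was diluted to OD620 0.02–0.05. Plates ran 24 h at 37 °C and were read at OD620. MIC was the lowest concentration giving 100% growth inhibition (0.05 AU). Triplicate wells, three repeat experiments.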

[5] = Antibacterial activity against Salmonella choleraesuis ATCC 10708 after 24 hrs by liquid growth inhibition assay; type: functional, Salmonella enterica subsp. enterica serovar Choleraesuis; settings: Salmonella enterica, ATCC 10708, 24 h
[6] = system: Salmonella enterica subsp. enterica serovar Montevideo; test: Antibacterial activity against Salmonella montevideo 20 up to 250 uM after 24 hrs by liquid growth inhibition assay; type: functional; in short: as §1
Escherichia coli [7] = test: Antibacterial activity against Escherichia coli DH5alpha up to 250 uM after 24 hrs by liquid growth inhibition assay; type: functional, organism-based; settings: DH5[alpha]; in short: as §1
Salmonella typhimurium [8] = test: Antibacterial activity against Salmonella Typhimurium AFLB 25 after 24 hrs by liquid growth inhibition assay; type: functional, Salmonella enterica subsp. enterica serovar Typhimurium; settings: Salmonella enterica, AFLB 25, 24 h; in short: as §1
[9] = Bactericidal activity against Salmonella newport clinical isolate after 24 hrs; type: functional, Salmonella enterica subsp. enterica serovar Newport; settings: Salmonella enterica
In short: (§2)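 For MBC, 10 µL from each clear well of the 24 h, 37 °C LB broth-dilution plate was spread on LB agar and incubated 24 h at 37 °C. MBC was the lowest concentration giving no growth on agar.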

[10] = Cytotoxicity against human MCF7 cells assessed as cell viability at 0.3 to 100 uM after 24 hrs by MTT assay; type: cell-based; settings: read-out: Activity
In short: (§3)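 MTT assay. MDA-MB-435 cells were kept in RPMI 1640 and MCF7 cells in DMEM, both with 10% FBS, penicillin and streptomycin, at 37 °C and 5% CO2. Cells were seeded at 1×10^4/well and grown 24 h. Samples came from 1 mM stocks in 10% DMSO/water, twofold diluted to 0.3125–100 µM, and applied for 24 h. MTT (5 mg/mL) was added for 3.5 h, then DMSO solubilization and A570. Viability is relative to untreated cells; triplicate, mean.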

[11] = Antibacterial activity against Salmonella newport clinical isolate after 24 hrs by liquid growth inhibition assay; type: functional, Salmonella enterica subsp. enterica serovar Newport; settings: Salmonella enterica; in short: as §1
Salmonella enteritidis [12] = test: Antibacterial activity against Salmonella enteritidis ATCC 13076 up to 250 uM after 24 hrs by liquid growth inhibition assay; type: functional, organism-based; settings: Salmonella enterica subsp. enterica serovar Enteritidis; in short: as §1
Salmonella typhimurium [13] = test: Bactericidal activity against Salmonella Typhimurium ATCC 13311 after 24 hrs; type: functional, Salmonella enterica subsp. enterica serovar Typhimurium; settings: Salmonella enterica, ATCC 13311, 24 h; in short: as §2
Salmonella paratyphi [14] = test: Antibacterial activity against Salmonella paratyphi up to 250 uM after 24 hrs by liquid growth inhibition assay; type: functional, organism-based; settings: Salmonella enterica subsp. enterica serovar Paratyphi A
Salmonella enteritidis [15] = test: Antibacterial activity against Salmonella enteritidis AFLB 41 up to 250 uM after 24 hrs by liquid growth inhibition assay; type: functional, organism-based; settings: Salmonella enterica subsp. enterica serovar Enteritidis; in short: as §1
[16] = Thermostability in boiling water after 3 hrs; type: physicochemical; settings: buffer
Salmonella enteritidis [17] = test: Antibacterial activity against Salmonella enteritidis AFLB 11 up to 250 uM after 24 hrs by liquid growth inhibition assay; type: functional, organism-based; settings: Salmonella enterica subsp. enterica serovar Enteritidis; in short: as §1
[18] = Stability of the compound at 200 uM after overnight incubation by spot on lawn method in the presence of chymotrypsin; type: ADME
[19] = Cytotoxicity against human MDA-MB-435 cells assessed as cell viability at 0.3 to 100 uM after 24 hrs by MTT assay; type: cell-based; settings: read-out: Activity; in short: as §3
[20] = system: Salmonella enterica subsp. enterica serovar Newport; test: Inhibition of oxygen consumption in Salmonella newport clinical isolate at 25 uM after 35 mins by Gilson Clarke oxygraph analysis; type: functional
In short: (§4)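 Cells were held 35 min at 37 °C with peptide at the stated concentration. Respiration rate over the next 5 min was measured polarographically with a Clark electrode oxygraph at 37 °C. Results are percent of a peptide-free control; three independent experiments, mean ± SD.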

Salmonella typhimurium [21] = test: Antibacterial activity against Salmonella Typhimurium ATCC 13311 after 24 hrs by liquid growth inhibition assay; type: functional, Salmonella enterica subsp. enterica serovar Typhimurium; settings: Salmonella enterica, ATCC 13311, 24 h; in short: as §1
Staphylococcus aureus = test: Antibacterial activity against Staphylococcus aureus ATCC 6538; type: functional, organism-based
Enterococcus faecalis = test: Antibacterial activity against Enterococcus faecalis ATCC 19433; type: functional, organism-based
Salmonella enteritidis [22] = test: Antibacterial activity against Salmonella enteritidis AFLB 81 up to 250 uM after 24 hrs by liquid growth inhibition assay; type: functional, organism-based; settings: Salmonella enterica subsp. enterica serovar Enteritidis; in short: as §1
Salmonella enteritidis [23] = test: Antibacterial activity against Salmonella enteritidis PT8 after 24 hrs by liquid growth inhibition assay; type: functional, Salmonella enterica subsp. enterica serovar Enteritidis; settings: Salmonella enterica, PT8, 24 h; in short: as §1
[24] = Antibacterial activity against Salmonella heidelberg ATCC 8326 after 24 hrs by liquid growth inhibition assay; type: functional, Salmonella enterica subsp. enterica serovar Heidelberg; settings: Salmonella enterica, ATCC 8326, 24 h; in short: as §1
[25] = Cytotoxicity against human MCF7 cells assessed as cell viability at 3 uM after 24 hrs by MTT assay; type: cell-based; settings: read-out: Activity
[26] = Cytotoxicity against human MDA-MB-435 cells assessed as cell viability at 3 uM after 24 hrs by MTT assay; type: cell-based; settings: read-out: Activity
Salmonella enteritidis [27] = test: Antibacterial activity against Salmonella enteritidis AFLB 81 after 24 hrs by liquid growth inhibition assay; type: functional, Salmonella enterica subsp. enterica serovar Enteritidis; settings: Salmonella enterica, AFLB 81, 24 h; in short: as §1
[28] = Cytotoxicity against human MCF7 cells assessed as cell viability up to 100 uM after 24 hrs by MTT assay; type: cell-based; settings: read-out: Activity; in short: as §3
Escherichia coli [29] = test: Antibacterial activity against Escherichia coli MC4100 after 24 hrs by liquid growth inhibition assay; type: functional; settings: MC4100, 24 h; in short: as §1
[30] = Cytotoxicity against human MDA-MB-435 cells assessed as cell viability up to 100 uM after 24 hrs by MTT assay; type: cell-based; settings: read-out: Activity; in short: as §3
[31] = system: Salmonella enterica subsp. enterica serovar Newport; test: Inhibition of oxygen consumption in Salmonella newport clinical isolate at 0.25 uM after 35 mins by Gilson Clarke oxygraph analysis; type: functional; in short: as §4
[32] = system: Salmonella enterica subsp. enterica serovar Heidelberg; test: Antibacterial activity against Salmonella heidelberg ATCC 8326 up to 250 uM after 24 hrs by liquid growth inhibition assay; type: functional; in short: as §1
Salmonella enteritidis [33] = test: Antibacterial activity against Salmonella enteritidis ATCC 13076 after 24 hrs by liquid growth inhibition assay; type: functional, Salmonella enterica subsp. enterica serovar Enteritidis; settings: Salmonella enterica, ATCC 13076, 24 h; in short: as §1
Salmonella typhimurium [34] = test: Antibacterial activity against Salmonella Typhimurium ATCC 13311 up to 250 uM after 24 hrs by liquid growth inhibition assay; type: functional, organism-based; settings: Salmonella enterica subsp. enterica serovar Typhimurium; in short: as §1
Escherichia coli [35] = test: Antibacterial activity against Escherichia coli DH5alpha after 24 hrs by liquid growth inhibition assay; type: functional; settings: DH5[alpha]; in short: as §1
Salmonella enteritidis [36] = test: Antibacterial activity against Salmonella enteritidis AFLB 11 after 24 hrs by liquid growth inhibition assay; type: functional, Salmonella enterica subsp. enterica serovar Enteritidis; settings: Salmonella enterica, AFLB 11, 24 h; in short: as §1
Salmonella enteritidis [37] = test: Antibacterial activity against Salmonella enteritidis AFLB 41 after 24 hrs by liquid growth inhibition assay; type: functional, Salmonella enterica subsp. enterica serovar Enteritidis; settings: Salmonella enterica, AFLB 41, 24 h; in short: as §1
Salmonella paratyphi [38] = test: Antibacterial activity against Salmonella paratyphi after 24 hrs by liquid growth inhibition assay; type: functional, Salmonella enterica subsp. enterica serovar Paratyphi A; settings: Salmonella enterica

Compound: CC[C@H](C)[C@@H]1NC(=O)CNC(=O)[C@H](C(C)C)NC(=O)[C@H](Cc2ccccc2)NC(=O)[C@H](Cc2ccc(O)cc2)NC(=O)[C@@H]2CCC(=O)NCC(=O)NCC(=O)N[C@@H](C)C(=O)N[C@@H](CSSC[C@@H](C(=O)O)NC(=O)[C@H](Cc3ccccc3)NC(=O)[C@H](CO)NC(=O)[C@H]([C@@H](C)CC)NC(=O)[C@@H]3CCCN3C(=O)[C@H]([C@@H](C)O)NC(=O)CNC1=O)C(=O)N[C@@H](Cc1cnc[nH]1)C(=O)N[C@@H](C(C)C)C(=O)N1CCC[C@H]1C(=O)N2 (GGACHVPEYFVGIGTPISFC-OH; disulfide 4-20; lactam N-8)
- Stability [1]: Unstable
- MBC [2]: 125 µM (≈ 254 µg/mL)
- MBC (Salmonella enteritidis [3]): 125 µM (≈ 254 µg/mL)
- Activity (Escherichia coli [4]): inactive
- MIC [5]: 90 µM (≈ 183 µg/mL)
- Activity [6]: inactive
- Activity (Escherichia coli [7]): inactive
- MIC (Salmonella typhimurium [8]): 85 µM (≈ 173 µg/mL)
- MBC [9]: 31.2 µM (≈ 63.6 µg/mL)
- viability at 24 h, up to 100 µM [10]: > 90%
- MIC [11]: 25 µM (≈ 50.9 µg/mL)
- Activity (Salmonella enteritidis [12]): inactive
- MBC (Salmonella typhimurium [13]): 125 µM (≈ 254 µg/mL)
- Activity (Salmonella paratyphi [14]): inactive
- Activity (Salmonella enteritidis [15]): inactive
- Stability [16]: Stable
- Activity (Salmonella enteritidis [17]): inactive
- Stability [18]: Unstable
- viability at 24 h, up to 100 µM [19]: > 90%
- inhibition [20]: Active
- MIC (Salmonella typhimurium [21]): 75 µM (≈ 153 µg/mL)
- Activity (Staphylococcus aureus): inactive
- Activity (Enterococcus faecalis): inactive
- Activity (Salmonella enteritidis [22]): inactive
- MIC (Salmonella enteritidis [23]): 80 µM (≈ 163 µg/mL)
- MIC [24]: 83 µM (≈ 169 µg/mL)

Compound: COc1cccc2c1C(=O)c1c(O)c3c(c(O)c1C2=O)C[C@@](O)(C(=O)CO)C[C@@H]3O[C@H]1C[C@H](N)[C@H](O)[C@H](C)O1 [DOXORUBICIN]
- viability at 24 h, 3 µM [25]: 20%
- viability at 24 h, 3 µM [26]: 20%

Compound: CC[C@H](C)[C@H](NC(=O)CNC(=O)[C@@H](NC(=O)[C@H](Cc1ccccc1)NC(=O)[C@H](Cc1ccc(O)cc1)NC(=O)[C@@H]1CCC(=O)NCC(=O)NCC(=O)N[C@@H](C)C(=O)NCC(=O)N[C@@H](Cc2cnc[nH]2)C(=O)N[C@@H](C(C)C)C(=O)N2CCC[C@H]2C(=O)N1)C(C)C)C(=O)NCC(=O)N[C@H](C(=O)N1CCC[C@H]1C(=O)N[C@H](C(=O)N[C@@H](CO)C(=O)N[C@@H](Cc1ccccc1)C(=O)N[C@@H](Cc1ccc(O)cc1)C(=O)NCC(=O)O)[C@@H](C)CC)[C@@H](C)O [MICROCIN J25] (GGAGHVPEYFVGIGTPISFYG-OH; lactam N-8)
- MIC (Salmonella enteritidis [27]): 1.7 µM (≈ 3.58 µg/mL)
- MIC [5]: 1.5 µM (≈ 3.16 µg/mL)
- Activity [6]: inactive
- viability at 24 h [28]: > 80%
- MIC (Salmonella typhimurium [8]): 2.8 µM (≈ 5.9 µg/mL)
- MIC [11]: 0.5 µM (≈ 1.05 µg/mL)
- MIC (Escherichia coli [29]): 5 µM (≈ 10.5 µg/mL)
- viability at 24 h [30]: > 80%
- inhibition [31]: Active
- Activity [32]: inactive
- MIC (Salmonella enteritidis [33]): 1.8 µM (≈ 3.79 µg/mL)
- Activity (Salmonella typhimurium [34]): inactive
- MIC (Escherichia coli [35]): 5 µM (≈ 10.5 µg/mL)
- MIC (Salmonella enteritidis [23]): 1.5 µM (≈ 3.16 µg/mL)
- MIC (Salmonella enteritidis [36]): 2 µM (≈ 4.21 µg/mL)
- MIC (Salmonella enteritidis [37]): 1.6 µM (≈ 3.37 µg/mL)
- MIC (Salmonella paratyphi [38]): 1.5 µM (≈ 3.16 µg/mL)
